SENP1 FRET inh – inhibitors of human SENP1 SUMO protease catalytic domain; Q9P0U3; recombinant SENP1 catalytic domain, CyPet-SUMO1-YPet FRET cleavage; inhibition, % at 10 µM; 360,000 compounds, 0.21% hits; AID 624204;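 active = inhibition at least 30% at 10 µM, raw YFP signal under a set limit, fluorescence ratio 0.5 to 1.5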;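 note: 0% = enzyme with DMSO and 100% = no enzyme wells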
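Assay system: hSENP1 catalytic domain, recombinant. Amount: SENP1 enzyme, 20 pM final. Schedule: 50 min reaction, RT, dark. Technique: FRET, CFP and YFP emission. Control set: no-enzyme wells low, DMSO-plus-enzyme wells high control.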
SENP6 block – SENP6 protease inhibition | Recombinant SENP6 catalytic domain, aminoluciferin luminescence | 330,000 compounds, 1.8% hits | Q9GZR1 | inhibition, % at 10 µM;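 active = inhibition above about 50% at the single tested dose, limit read from the data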;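 note: plate controls were DMSO wells with enzyme for no effect and DMSO wells lacking enzyme for full effect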
SENP8 block-1 – blocks the human protease SENP8; inhibition, % at 10 µM; Q96LD8; 330,000 compounds, 1.2% hits; purified SENP8, Z-RLRGG-aminoluciferin cleavage, luminescence; in the data active = inhibition above about 50%
SENP8 block-2 – SENP8 (human) protease inhibition | Q96LD8 | recombinant SENP8, Nedd8 substrate fluorescence | inhibition, % at 20 µM | 360,000 compounds, 0.64% hits | AID 602440; in the data active = inhibition mostly above about 40%, no sharp cut-off; inactive = mostly below about 27%
SENP7 block – SENP7 protease inhibition; recombinant SENP7, Z-RLRGG-aminoluciferin luminescence, 40 min; Q9BQF6; inhibition, % at 5 µM; 330,000 compounds, 1.5% hits;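 active = inhibition above about 50% at the single test dose, limit read from the data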;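 note: plate controls were DMSO with enzyme for no effect and no enzyme buffer wells for full effect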
Target sequence (Q9BQF6 706-1050 limits assumed): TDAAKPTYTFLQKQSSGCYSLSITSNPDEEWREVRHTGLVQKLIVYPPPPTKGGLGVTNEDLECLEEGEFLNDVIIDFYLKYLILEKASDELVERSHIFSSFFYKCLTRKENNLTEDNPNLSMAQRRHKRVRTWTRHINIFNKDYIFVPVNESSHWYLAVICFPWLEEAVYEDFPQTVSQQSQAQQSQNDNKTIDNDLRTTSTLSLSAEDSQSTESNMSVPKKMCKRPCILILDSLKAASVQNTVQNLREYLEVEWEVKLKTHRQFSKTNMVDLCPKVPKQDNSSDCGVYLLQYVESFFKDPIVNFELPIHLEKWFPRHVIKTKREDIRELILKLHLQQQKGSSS
SENP8 confirm – confirmation of human SENP8 protease inhibitors | Recombinant SENP8, Z-RLRGG-aminoluciferin luminescence, 60 min | inhibition, % at 12.5 µM | AID 488912 | shares compounds with SENP7 block | 6,200 compounds, 40% hits;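 active = mean inhibition across replicates above about 50%, limit read from the data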
SENP6 confirm – confirmation of human SENP6 protease inhibitors | shares compounds with SENP7 block | recombinant SENP6, Z-RLRGG-aminoluciferin luminescence | inhibition, % at 12.5 µM | 6,200 compounds, 58% hits | AID 488915
SENP7 confirm – confirmation of human SENP7 protease inhibitors. shares compounds with SENP7 block. 6,200 compounds, 69% hits. AID 488917. recombinant SENP7, Z-RLRGG-aminoluciferin luminescence, 40 min. inhibition, % at 12.5 µM
Casp3 select – caspase-3 inhibition (SENP selectivity assay). shares compounds with SENP7 block. purified caspase-3, Z-DEVD-aminoluciferin luminescence, 60 min. inhibition, % at 12.5 µM. 6,200 compounds, 60% hits;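 active = mean inhibition above about 50%, limit read from the data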;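 note: plate controls were enzyme with DMSO for no effect and wells without caspase-3 for full effect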
Target sequence (P42574 28-227 limits assumed): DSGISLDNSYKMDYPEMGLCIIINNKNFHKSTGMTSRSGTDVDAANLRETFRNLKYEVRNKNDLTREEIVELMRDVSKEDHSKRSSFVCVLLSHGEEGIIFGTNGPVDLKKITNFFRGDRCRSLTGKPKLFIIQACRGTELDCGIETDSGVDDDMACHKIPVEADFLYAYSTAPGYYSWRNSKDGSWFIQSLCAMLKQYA
Luc interf – interferes with luciferase luminescence in SENP counter-screen | AID 488919 | 6,200 compounds, 39% hits | Pre-incubated SENP8/Z-RLRGG-aminoluciferin, luciferase luminescence interference | inhibition, % at 12.5 µM | shares compounds with SENP7 block;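 active = mean inhibition above about 50% when retested at one dose, limit read from the data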;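 note: plate controls were DMSO wells with completed reaction for no effect and substrate without enzyme for full effect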
* marks the source's active call; other numbers are inactive results; . = no result given. Compounds with a hit are over-represented: about 2.5% of the library has one in this group of screens.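 Rule for the calls, unless noted: active = mean inhibition above about 50% in the one-dose retest (limit read from the data); inactive = the rest.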

SMILES	SENP1 FRET inh	SENP6 block	SENP8 block-1	SENP8 block-2	SENP7 block	SENP8 confirm	SENP6 confirm	SENP7 confirm	Casp3 select	Luc interf
O=C(NCCOc1ccccc1Cl)c1ccc2c(c1)S(=O)(=O)c1cc(Cl)ccc1C2=O	4.1	-8.8	2.6	13.7	4.1	.	.	.	.	.
Cc1cc(C)c(-c2csc(NC(=O)C3=COCCO3)n2)c(C)c1	1.0	-8.0	2.6	1.2	-0.1	.	.	.	.	.
CC(C)(C)c1ccc(C(=O)Nc2ccc(F)cc2)s1	-1.2	83.9*	80.5*	3.5	72.5*	57.9*	73.1*	95.1*	65.2*	35.4
COc1ccc(-c2coc3cc(O)ccc3c2=O)cc1	-0.6	26.9	14.4	-296.6	1.8	.	.	.	.	.
Cn1c(C(=O)NN)cc2cc(Oc3ccccc3)ccc21	0.3	-34.4	-4.1	-147.5	1.8	.	.	.	.	.
O=C(Nc1ccccc1Cl)c1ccccc1Cl	1.4	-7.7	-10.1	15.0	11.5	.	.	.	.	.
NC(=O)c1ccc(NC(=O)c2cccc(Oc3ccccc3)c2)cc1	1.4	38.4	10.4	9.2	67.9*	-27.5	-9.1	-0.4	15.5	-3.3
COc1ccc(NC(=O)c2cccc(Oc3ccccc3)c2)cn1	3.0	71.5*	49.8	11.6	61.6*	52.1*	52.0*	83.4*	45.4	41.0
CC(OC(=O)c1ccc([N+](=O)[O-])s1)C(=O)NC1CCCCC1C (stereo not given)	-1.1	46.0	54.9*	29.6	11.4	-0.9	19.4	-3.6	-3.7	-13.8
CC(=O)Nc1cccc(NC(=O)C(=O)Nc2ccc3c(c2)N(C(=O)C2CC2)CCC3)c1	-5.0	58.5*	28.2	-20.9	50.1*	-4.2	30.3	74.8*	65.1*	23.9
O=C1CSC(c2ccccc2[N+](=O)[O-])N1CCc1ccccc1 (stereo not given)	1.2	1.2	1.6	0.7	2.5	.	.	.	.	.
COc1ccc(NC(=O)Nc2cc(C)ccn2)cc1	1.5	.	.	23.8	.	.	.	.	.	.
CC(C)(C)C(=O)Nc1ccc(N=Nc2ccccc2)cc1	2.5	-1.2	40.9	28.9	63.7*	40.3	60.8*	91.0*	59.3*	28.4
COc1ccc(OCC(O)COc2ccc(C(=O)O)cc2)cc1 (stereo not given)	-0.6	-3.6	0.0	16.4	2.2	.	.	.	.	.
CCOc1ccc(/C=C/C2=NNC(=O)CC2)cc1	0.7	69.5*	55.2*	-5.2	73.6*	-23.7	52.3*	87.8*	86.1*	68.5*
CN1CCN(C2=C(NS(=O)(=O)c3ccccc3)C(=O)c3ccccc3C2=O)CC1	-10.9	49.3	30.0	31.1	34.7	.	.	.	.	.
Cc1cc(N/N=C/c2ccc3c(c2)OCO3)nc2ccccc12	-0.8	58.6*	47.4	-424.8	69.7*	27.8	68.0*	87.5*	35.2	43.2
COc1ccc(C(=O)NCCCCCC(=O)N/N=C/c2ccco2)cc1OC	-1.9	-9.7	0.6	12.2	-0.5	.	.	.	.	.
Cc1ccccc1NCc1nc2ccccc2n1C	2.4	84.9*	78.3*	2.4	86.3*	82.9*	84.3*	97.9*	93.3*	56.3*
Cc1ccc(C)c(NC(=O)C(c2ccccc2)N2CCOCC2)c1 (stereo not given)	3.0	11.9	1.2	16.3	6.1	.	.	.	.	.
CN1c2cccc3cccc(c23)N(C)C1(C)C	3.9	72.5*	11.6	-320.5	37.0	-3.4	3.9	-3.6	-3.9	-4.8
O=C(CN1CCN(C(C(=O)Nc2ccc(F)cc2)c2ccccc2)CC1)NC1CC1 (stereo not given)	0.3	-1.9	9.4	2.2	2.9	.	.	.	.	.
COc1ccc(-c2noc(CNC(=O)CCN3C(=O)[C@H]4CC=CC[C@H]4C3=O)n2)cc1	-9.3	-4.4	0.6	9.9	-15.4	.	.	.	.	.
N#Cc1cnc2sc3ccccc3n2c1=N	-24.5	94.2*	92.7*	-179.2	78.9*	94.6*	96.0*	100.3*	96.6*	93.9*
Cc1ccccc1NC(=O)c1cccc(S(=O)(=O)Oc2ccc([N+](=O)[O-])cc2)c1	3.1	-7.9	8.8	5.7	96.8*	4.0	2.5	-1.0	-0.7	-2.1
SMILES	SENP1 FRET inh	SENP6 block	SENP8 block-1	SENP8 block-2	SENP7 block	SENP8 confirm	SENP6 confirm	SENP7 confirm	Casp3 select	Luc interf
O=C(Nc1ccsc1C(=O)O)c1ccc(Cl)cc1	0.8	93.6*	90.7*	1.8	88.1*	94.9*	95.8*	101.3*	96.1*	94.9*
CC(C)C(=O)Nc1cccc(C(=O)Nc2nccs2)c1	0.1	-7.4	-4.6	2.5	-3.5	.	.	.	.	.
COc1ccc(-c2ccc(SC)nn2)cc1	1.6	94.9*	94.5*	-0.7	100.0*	98.2*	98.9*	102.1*	98.2*	79.5*
Cn1c(CNc2ccc(F)cc2)nc2ccccc21	-0.2	79.7*	57.7*	19.5	77.9*	72.1*	71.9*	92.2*	87.3*	74.6*
COc1cc(C(=O)OC(C)C(=O)NC2CCCCC2C)c([N+](=O)[O-])cc1OC (stereo not given)	2.7	-15.2	-10.4	-11.4	-12.0	.	.	.	.	.
O=C1/C(=C/c2cccnc2)CC/C1=C\c1cccnc1	0.9	-2.2	-5.3	28.1	-12.8	.	.	.	.	.
Cc1ccc(/C=N/NC(=O)c2ccc(Br)o2)s1	-1.8	13.6	-4.9	-18.4	-3.2	.	.	.	.	.
CCOc1ccc2cc(C3CC(c4ccco4)=NN3S(C)(=O)=O)c(Cl)nc2c1 (stereo not given)	-0.7	-10.1	-9.2	-2.2	-1.7	.	.	.	.	.
Cc1ccc(-n2ncc3c2CC(C)(C)CC3NC(=O)CCN2CCCO2)cc1 (stereo not given)	-1.1	13.7	1.9	12.0	0.3	.	.	.	.	.
CC(=O)/C(=C/N(C)C)C(=O)Nc1ccc(Cl)cc1Cl	-7.2	10.3	77.6*	1.3	4.8	70.2*	65.6*	91.8*	81.4*	77.4*
CC(=O)Oc1ccccc1N(C(C)=O)S(=O)(=O)c1cccc([N+](=O)[O-])c1	2.5	7.3	-11.5	12.0	-1.2	.	.	.	.	.
Cc1cc(C)n(-c2ccc(C(=O)Oc3ccc4c(c3)OCO4)cc2)n1	-1.0	-4.8	45.1	-7.9	67.2*	61.5*	70.5*	91.1*	67.3*	56.8*
COc1ccc(NC(=O)c2ccccc2F)cc1Cl	0.0	80.7*	75.8*	18.5	78.8*	83.4*	84.1*	92.4*	88.3*	20.7
CCOCC(=O)Nc1nc2ccc(C)cc2s1	-0.4	49.0	42.0	9.2	59.6*	30.5	31.2	75.4*	71.7*	54.7*
CC(C)c1ccc2oc(-c3ccc(N)cc3)nc2c1	-5.8	94.1*	86.3*	-276.8	93.1*	94.5*	94.8*	100.2*	68.9*	93.6*

From PubChem
